ChEMBL document CHEMBL4819012, “Discovery of novel 2-aryl-3-sulfonamido-pyridines (HoAns) as microtubule polymerization inhibitors with potent antitumor activities” (Eur J Med Chem, 2021)
Calls of active or inactive are those of the source. No cut-off for these calls is given here.

What was measured:
RKO [1] = experiment: Induction of apoptosis in human RKO cells assessed as early apoptotic cells at 1 uM measured after 24 hrs by PI/Annexin V staining based flow cytometry assay (reference value: 2.58%); assay type: functional
SW-620 [2] = experiment: Induction of cell cycle arrest in human SW-620 cells assessed as accumulation of cells in G2 phase at 1 uM measured after 24 hrs by PI staining based flow cytometry method (reference value: 13.83%); assay type: functional
SW480 = experiment: Antiproliferative activity against human SW480 cells assessed as cell viability measured after 72 hrs by MTS method; assay type: functional, cell-based; conditions: SW480, 72 h
Outline: (§1)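 Log-phase cells plated at 5×10^3–6×10^3 per well for 24 h, then given graded compound concentrations in fresh medium for 72 h, five replicate wells. Medium replaced with medium containing 10% MTS, 30 min or more at 37 °C in dark; OD 490 nm read. IC50 by nonlinear regression; mean ± SD of at least three experiments.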

SW-620 [3] = experiment: Induction of apoptosis in human SW-620 cells assessed as late apoptotic cells at 1 uM measured after 24 hrs by PI/Annexin V staining based flow cytometry assay (reference value: 3.66%); assay type: functional
RKO [4] = experiment: Induction of cell cycle arrest in human RKO cells assessed as accumulation of cells in G1 phase at 1 uM measured after 24 hrs by PI staining based flow cytometry method (reference value: 39.54%); assay type: functional
[5] = Toxicity against Athymic nude mouse xenografted with SW-620 cells assessed as changes in body weight at 25 mg/kg per two days, po measured after 20 days; assay type: organism-based; conditions: in vivo, 480 h, time 20 day
Outline: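 Nude mice given 5×10^6 SW620 cells s.c. into the right armpit; at ~100 mm³ randomized (n = 6). Dosed orally at 25 mg/kg every 2 days in DMSO:corn oil 1:9 (100 μL) for 20 days; vehicle controls dosed on the same schedule. Body weight recorded every 2 days.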

RKO [6] = experiment: Induction of apoptosis in human RKO cells assessed as increase in cleaved PARP levels at 0.5 to 1 uM measured after 24 hrs by western blot assay; assay type: functional, cell-based; conditions: dose 0.5-1 µM
Outline: (§2)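 RKO or SW620 cells at 4×10^5–5×10^5 per well treated with 0.5 and 1 µM for 24 h; lysed in SDS loading buffer, boiled, SDS-PAGE, PVDF transfer; probed with anti-Bax or anti-cleaved PARP (1:1000) overnight at 4 °C, HRP secondary, ECL detection; β-actin control.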

RKO [7] = experiment: Induction of apoptosis in human RKO cells assessed as late apoptotic cells at 1 uM measured after 24 hrs by PI/Annexin V staining based flow cytometry assay (reference value: 0.81%); assay type: functional
RKO [8] = experiment: Antiproliferative activity against human RKO cells assessed as cell viability measured after 72 hrs by MTS method; assay type: functional, cell-based; outline: as §1
SW-620 [9] = experiment: Induction of cell cycle arrest in human SW-620 cells assessed as accumulation of cells in G1 phase at 1 uM measured after 24 hrs by PI staining based flow cytometry method (reference value: 40.06%); assay type: functional
SW-620 [10] = experiment: Induction of apoptosis in human SW-620 cells assessed as increase in Bax expression at 0.5 to 1 uM measured after 24 hrs by western blot assay; assay type: functional, cell-based; conditions: dose 0.5-1 µM; outline: as §2
SGC-7901 = experiment: Antiproliferative activity against human SGC-7901 cells assessed as cell viability measured after 72 hrs by MTS method; assay type: functional, cell-based; conditions: SGC-7901, 72 h; outline: as §1
SW-620 [11] = experiment: Induction of apoptosis in human SW-620 cells assessed as necrotic cells at 1 uM measured after 24 hrs by PI/Annexin V staining based flow cytometry assay (reference value: 0.03%); assay type: functional
Sus scrofa = organism: Sus scrofa; experiment: Inhibition of pig tubulin polymerization at 10 uM measured every minute for 60 mins by microplate reader method
Outline: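 Kit assay with porcine tubulin (>97% pure) at 4 mg/mL in PIPES 80 mM, MgCl2 2 mM, EGTA 0.5 mM, pH 6.9, with GTP. Compound at 10 μM final (from 100 μM working solution) preincubated 5 min at 37 °C in a prewarmed plate before cold tubulin mix is added. A340 read every minute for 60 min at 37 °C.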

Tubulin (Homo sapiens) = Tubulin (Homo sapiens) (UniProt P68371+Q9H4B7+P0DPH7+P68366+Q13509+Q71U36+P04350+Q3ZCM7+P07437+P68363+Q9BQE3+Q6PEY2+Q13885+Q9BVA1+Q9BUF5); experiment: Inhibition of tubulin polymerization in human RKO cells assessed as morphology changed to fusiform at 1 uM measured 24 hrs by DAPI staining based immunoflourescence assay; assay type: cell-based; conditions: in the assay text read “changed to round from fusiform” for “changed to fusiform”
Outline: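 RKO cells on coverslips (2.5×10^5 per well) incubated overnight, then treated for 24 h at 0.5 or 1 μM, DMSO, or 1 μM comparators. Fixed in cold methanol 10 min, permeabilized with 0.25% Triton X-100, blocked in 1% BSA at 4 °C overnight. Stained with anti-β-tubulin (1:100, 2 h RT) and Alexa Fluor 594 secondary (1:500, 1 h), nuclei with DAPI; imaged by fluorescence microscopy.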

SW-620 [12] = experiment: Antitumour activity against human SW-620 cells xenografted in Athymic nude mouse assessed as decrease in tumour growth at 25 mg/kg per two days, po measured after 20 days; assay type: functional; parameters: scale not given: the % may be the effect or the level left; conditions: time 20 day
Outline: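 Nude mice inoculated s.c. in right armpit with 5×10^6 SW620 cells in 125 µL PBS; at about 100 mm³ randomized, n = 6. Dosed orally 25 mg/kg every 2 days for 20 days in DMSO:corn oil 1:9. Tumour volume (L×W²/2) and body weight measured every 2 days; inhibition from final tumour weight vs vehicle.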

RKO [13] = experiment: Induction of apoptosis in human RKO cells assessed as necrotic cells at 1 uM measured after 24 hrs by PI/Annexin V staining based flow cytometry assay (reference value: 0.01%); assay type: functional
SW-620 [14] = experiment: Induction of cell cycle arrest in human SW-620 cells assessed as accumulation of cells in S phase at 1 uM measured after 24 hrs by PI staining based flow cytometry method (reference value: 46.12%); assay type: functional
SW-620 [15] = experiment: Induction of apoptosis in human SW-620 cells assessed as increase in cleaved PARP levels at 0.5 to 1 uM measured after 24 hrs by western blot assay; assay type: functional, cell-based; conditions: dose 0.5-1 µM; outline: as §2
PANC-1 = experiment: Induction of cell cycle arrest in human PANC-1 cells assessed as accumulation of cells in G2 phase at 1 uM measured after 24 hrs by PI staining based flow cytometry method (reference value: 3.63%); assay type: functional
SW-620 [16] = experiment: Induction of apoptosis in human SW-620 cells assessed as increase in ROS levels at 0.5 uM measured after 24 hrs by DCFH-DA staining based flow cytometry method relative to control; assay type: functional
Outline: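 Cells at 5×10^5 per well exposed to 0.25 or 0.5 µM for 24 h, then loaded with 5 µM DCFH-DA in serum-free medium 30 min at 37 °C; washed, harvested, read by flow cytometry (ex 488/em 525 nm). ROS given as ratio of treated to control; at least three experiments.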

Structure (SMILES) | Activity (RKO [1]) | Activity (SW-620 [2]) | IC50 (SW480) | Activity (SW-620 [3]) | Activity (RKO [4]) | Activity [5] | Activity (RKO [6]) | Activity (RKO [7]) | IC50 (RKO [8]) | Activity (SW-620 [9]) | Activity (SW-620 [10]) | IC50 (SGC-7901) | Activity (SW-620 [11]) | inhibition (Sus scrofa) | inhibition (Tubulin (Homo sapiens)) | Activity (SW-620 [12]) | Activity (RKO [13]) | Activity (SW-620 [14]) | Activity (SW-620 [15]) | Activity (PANC-1) | further results
COc1ccc(S(=O)(=O)Nc2cccnc2Nc2ccc(O)cc2)cc1 [ABT-751] | 10.16% | 17.69% | 3420 nM | 4.322% | 0.98% | Non-Toxic | Active | 1.31% | 633 nM | 37.86% | Active | 738 nM | 0.07% | Active | Active | 49.3% | 0.1% | 44.45% | Active | 64.83% | fold change (FC) (SW-620 [16]): 1.8
COc1ccc(S(=O)(=O)Nc2cccnc2-c2ccc(C#N)c(F)c2)cc1 | 36.65% | 76.28% | 338 nM | 4.26% | 8.75% | Non-Toxic | Active | 1.52% | 170 nM | 8.05% | Active | 617 nM | 0.09% | Active | Active | 53.6% | 0.17% | 15.67% | Active | 28.01% | fold change (FC) (SW-620 [16]): 1.5
